Measurements published in ChEMBL document CHEMBL2346552, “A novel metformin derivative, HL010183, inhibits proliferation and invasion of triple-negative breast cancer cells” (Bioorg Med Chem, 2013).
Counter-ions that a name gives are not always drawn. The source made the active and inactive calls. The rule behind the calls is not given here.

Key:
MDA-MB-231 [1] = test: Induction of apoptosis in triple-negative human MDA-MB-231 cells assessed as early apoptotic cells at 10 mM after 24 hrs by annexin V-FITC/propidium iodide staining-based flow cytometric analysis relative to control; format: functional
How it was run: (§1)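 MDA-MB-231 cells treated 24 h at 0.1 or 10 mM were stained with FITC-annexin V and propidium iodide and analyzed by flow cytometry. Quadrants: annexin−/PI− viable; annexin+/PI− early apoptotic; PI+ late apoptotic/necrotic.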

MDA-MB-231 [2] = test: Induction of apoptosis in triple-negative human MDA-MB-231 cells assessed as viable cells at 10 mM after 24 hrs by annexin V-FITC/propidium iodide staining-based flow cytometric analysis relative to control; format: functional; conditions: MDA-MB-231, 24 h, read-out: Activity; how it was run: as §1
MDA-MB-231 [3] = test: Induction of apoptosis in triple-negative human MDA-MB-231 cells assessed as apoptotic cells at 10 mM after 24 hrs by annexin V-FITC/propidium iodide staining-based flow cytometric analysis relative to control; format: functional; how it was run: as §1
MDA-MB-231 [4] = test: Cytotoxicity against triple-negative human MDA-MB-231 cells assessed as growth inhibition after 24 hrs by MTT assay; format: functional, cell-based; conditions: MDA-MB-231, 24 h
Hs-578T [5] = test: Cytotoxicity against triple-negative human Hs578T cells assessed as growth inhibition after 24 hrs by MTT assay; format: functional, cell-based
Mus musculus [6] = test: Toxicity in BALB/c athymic nude mouse xenografted with triple-negative human MDA-MB-231 cells assessed as body weight change at 500 mg/kg, po qd measured for 35 days relative to vehicle-treated control; format: organism-based; parameters: dose 500 mg/kg, route oral; conditions: in vivo, 840 h
How it was run: (§2)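 MDA-MB-231 s.c. xenograft in nude mice (n = 6), dosed orally by gavage once daily for 35 days at 25–100 or 500 mg/kg. Body weights were recorded three times weekly and compared with vehicle-treated mice.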

MDA-MB-231 [7] = test: Induction of apoptosis in triple-negative human MDA-MB-231 cells assessed as dead cells at 10 mM after 24 hrs by annexin V-FITC/propidium iodide staining-based flow cytometric analysis relative to control; format: functional
How it was run: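 MDA-MB-231 cells grown in DMEM at 37 °C, 5% CO2, then exposed for 24 h to agent dissolved in distilled water. Cells were stained at 1 × 10^6 cells/ml with FITC-annexin V and/or propidium iodide for flow cytometry and read as quadrant dot plots. Lower left is viable, lower right early apoptotic, upper quadrants late apoptotic/necrotic.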

Hs-578T [8] = test: Antiinvasive activity against triple-negative human Hs578T cells after 17 hrs by light microscopic analysis; format: functional, cell-based
How it was run: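 Transwell filter invasion assay; serum-free medium with 0.1% BSA plus drug in the lower chamber, 5 × 10⁴ Hs578T cells plus drug in the upper chamber. Invaded cells on the underside of the filter counted by light microscopy at 400× after 17 h, thirteen fields per filter, each sample in triplicate. Hs578T cultured in DMEM at 37 °C, 5% CO₂.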

Hs-578T [9] = test: Antiinvasive activity against triple-negative human Hs578T cells at 5 mM after 17 hrs by light microscopic analysis relative to control; format: functional
MDA-MB-231 [10] = test: Induction of apoptosis in triple-negative human MDA-MB-231 cells assessed as dead cells at 0.1 mM after 24 hrs by annexin V-FITC/propidium iodide staining-based flow cytometric analysis relative to control; format: functional
How it was run: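 MDA-MB-231 cells grown in DMEM at 37 °C, 5% CO2, then exposed for 24 h to agent dissolved in DMSO. Cells were stained at 1 × 10^6 cells/ml with FITC-annexin V and/or propidium iodide and analysed by flow cytometry as quadrant dot plots. Lower left is viable, lower right early apoptotic, upper right/left late apoptotic/necrotic (membrane integrity lost).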

MDA-MB-231 [11] = test: Induction of apoptosis in triple-negative human MDA-MB-231 cells assessed as viable cells at 0.1 mM after 24 hrs by annexin V-FITC/propidium iodide staining-based flow cytometric analysis relative to control; format: functional; conditions: MDA-MB-231, 24 h, read-out: Activity; how it was run: as §1
MDA-MB-231 [12] = test: Induction of apoptosis in triple-negative human MDA-MB-231 cells assessed as early apoptotic cells at 0.1 mM after 24 hrs by annexin V-FITC/propidium iodide staining-based flow cytometric analysis relative to control; format: functional; how it was run: as §1
MDA-MB-231 [13] = test: Induction of apoptosis in triple-negative human MDA-MB-231 cells assessed as apoptotic cells at 0.1 mM after 24 hrs by annexin V-FITC/propidium iodide staining-based flow cytometric analysis relative to control; format: functional; how it was run: as §1
MDA-MB-231 [14] = test: Antitumor activity against triple-negative human MDA-MB-231 cells xenografted in BALB/c athymic nude mouse assessed as tumor growth inhibition at 25 mg/kg, po qd measured for 35 days relative to vehicle-treated control; format: functional; conditions: MDA-MB-231, 840 h, read-out: TGI
How it was run: (§3)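 MDA-MB-231 cells (5 × 10^6 in 0.1 mL serum-free medium) were injected s.c. into the right lower flank of nude mice. At tumor volumes of 100–130 mm³, mice (n = 6) received oral gavage once daily for 35 days at 25, 50, 100 or 500 mg/kg. Caliper volumes, (length × width²)/2, were taken three times weekly. Inhibition was calculated versus the vehicle group.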

MDA-MB-231 [15] = test: Ratio of compound activity to metformin activity for tumor growth inhibition of triple-negative human MDA-MB-231 cells xenografted in BALB/c athymic nude mouse; format: functional
Mus musculus [16] = test: Toxicity in BALB/c athymic nude mouse xenografted with triple-negative human MDA-MB-231 cells assessed as body weight change at 25 to 100 mg/kg, po qd measured for 35 days relative to vehicle-treated control; format: organism-based; parameters: dose 25-100 mg/kg, route oral; conditions: in vivo, 840 h; how it was run: as §2
MDA-MB-231 [17] = test: Antitumor activity against triple-negative human MDA-MB-231 cells xenografted in BALB/c athymic nude mouse assessed as tumor growth inhibition at 100 mg/kg, po qd measured for 35 days relative to vehicle-treated control; format: functional; conditions: MDA-MB-231, 840 h, read-out: TGI; how it was run: as §3
MDA-MB-231 [18] = test: Antitumor activity against triple-negative human MDA-MB-231 cells xenografted in BALB/c athymic nude mouse assessed as tumor growth inhibition at 50 mg/kg, po qd measured for 35 days relative to vehicle-treated control; format: functional; conditions: MDA-MB-231, 840 h, read-out: TGI; how it was run: as §3
[19] = biological target: Serine/threonine-protein kinase mTOR (Homo sapiens) (UniProt P42345); test: Ratio of compound activity to metformin activity for inhibition of mTOR phosphorylation in triple-negative human […] cells; format: cell-based
[20] = biological target: 5'-AMP-activated protein kinase catalytic subunit alpha-2 (Homo sapiens) (UniProt P54646); test: Ratio of compound activity to metformin activity for activation of AMPK in triple-negative human […] cells; format: cell-based
Sequence of 5'-AMP-activated protein kinase catalytic subunit alpha-2 (Homo sapiens) (P54646 whole entry, looked up): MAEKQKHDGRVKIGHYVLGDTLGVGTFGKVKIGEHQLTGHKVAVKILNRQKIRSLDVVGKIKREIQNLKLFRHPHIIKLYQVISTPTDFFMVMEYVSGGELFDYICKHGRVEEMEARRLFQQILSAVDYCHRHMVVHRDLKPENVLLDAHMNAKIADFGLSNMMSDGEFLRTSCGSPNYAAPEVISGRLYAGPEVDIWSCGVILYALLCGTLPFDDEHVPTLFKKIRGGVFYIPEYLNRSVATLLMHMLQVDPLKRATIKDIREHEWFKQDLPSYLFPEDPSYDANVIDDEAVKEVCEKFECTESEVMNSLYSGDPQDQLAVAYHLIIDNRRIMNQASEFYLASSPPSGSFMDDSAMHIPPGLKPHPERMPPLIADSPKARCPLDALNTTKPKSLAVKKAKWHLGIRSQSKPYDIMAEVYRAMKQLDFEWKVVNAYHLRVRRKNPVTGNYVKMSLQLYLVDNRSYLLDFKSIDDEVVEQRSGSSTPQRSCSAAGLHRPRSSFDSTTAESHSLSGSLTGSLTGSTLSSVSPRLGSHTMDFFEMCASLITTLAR

[21] = biological target: Serine/threonine-protein kinase mTOR (Homo sapiens) (UniProt P42345); test: Inhibition of mTOR phosphorylation in triple-negative human […] cells at 0.2 mM after 24 hrs by immunoblot analysis; format: cell-based
How it was run: (§4)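 Hs578T cells exposed to compound for 24 h at 0.05–0.2 mM or 5–20 mM. Lysates were made in Triton X-100 buffer (pH 7.4, NaF, EGTA, DTT, Na3VO4, protease inhibitors) and run on 10% SDS–PAGE. Immunoblots were probed with anti-phospho AMPK or anti-phospho mTOR antibody.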

[22] = biological target: 5'-AMP-activated protein kinase catalytic subunit alpha-2 (Homo sapiens) (UniProt P54646); test: Activation of AMPK in triple-negative human […] cells at 0.2 mM after 24 hrs by immunoblot analysis; format: cell-based; how it was run: as §4
Hs-578T [23] = test: Antiinvasive activity against triple-negative human Hs578T cells assessed as downregulation of MMP9 level at 0.05 to 0.2 mM after 24 hrs by gelatin zymogram assay; format: functional, cell-based
How it was run: (§5)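 Hs578T cells were cultured 24 h in serum-free medium containing compound at 0.05–0.2 mM or 5–20 mM. Gelatinolytic activity of the conditioned medium was resolved by gelatin zymography (MMP-2 72 kDa, MMP-9 92 kDa). Relative band intensities were quantified by densitometry.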

Hs-578T [24] = test: Antiinvasive activity against triple-negative human Hs578T cells assessed as downregulation of MMP2 level by immunoblot analysis; format: functional, cell-based
Hs-578T [25] = test: Antiinvasive activity against triple-negative human Hs578T cells assessed as downregulation of MMP2 level after 24 hrs by gelatin zymogram assay; format: functional, cell-based; how it was run: as §5
Hs-578T [26] = test: Ratio of compound activity to metformin activity for inhibition of triple-negative human Hs578T cells invasiveness; format: functional
Hs-578T [27] = test: Antiinvasive activity against triple-negative human Hs578T cells at 0.2 mM after 17 hrs by light microscopic analysis relative to control; format: functional
How it was run: (§6)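 Transwell invasion with polycarbonate filters. 5 × 10^4 Hs578T cells were placed in the upper chamber with drug, and the lower chamber held serum-free medium with 0.1% BSA plus drug. After 17 h, cells invaded to the filter underside were counted by light microscopy (400×) in 13 fields per filter. Each sample was run in triplicate.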

Hs-578T [28] = test: Ratio of metformin IC50 to compound IC50 for triple-negative human Hs578T cells; format: functional
How it was run: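 Hs578T cells were exposed to compounds for 24 h and viability was read by MTT (4 h, formazan dissolved in DMSO, OD 540 nm), in triplicate. The ratio uses IC50 values from this assay.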

[29] = biological target: Serine/threonine-protein kinase mTOR (Homo sapiens) (UniProt P42345); test: Inhibition of mTOR phosphorylation in triple-negative human […] cells at 20 mM after 24 hrs by immunoblot analysis; format: cell-based; how it was run: as §4
[30] = biological target: 5'-AMP-activated protein kinase catalytic subunit alpha-2 (Homo sapiens) (UniProt P54646); test: Activation of AMPK in triple-negative human […] cells at 20 mM after 24 hrs by immunoblot analysis; format: cell-based; how it was run: as §4
Hs-578T [31] = test: Antiinvasive activity against triple-negative human Hs578T cells assessed as downregulation of MMP9 level at 5 to 20 mM after 24 hrs by gelatin zymogram assay; format: functional, cell-based; how it was run: as §5
Hs-578T [32] = test: Antiinvasive activity against triple-negative human Hs578T cells at 20 mM after 17 hrs by light microscopic analysis; format: functional, cell-based; how it was run: as §6
Hs-578T [33] = test: Antiinvasive activity against triple-negative human Hs578T cells at 10 mM after 17 hrs by light microscopic analysis; format: functional, cell-based; how it was run: as §6

CN(C)C(=N)NC(=N)N.Cl [METFORMIN HYDROCHLORIDE]
Activity (MDA-MB-231 [1]): 1.8%
viability at 10000 µM (MDA-MB-231 [2]): 82.4%
Activity (MDA-MB-231 [3]): 15.3%
IC50 (MDA-MB-231 [4]): 58.4 mM
IC50 (Hs-578T [5]): 26.8 mM
Activity (Mus musculus [6]): Non-toxic
Activity (MDA-MB-231 [7]): 0.5%

CN(C)C(=N)NC(=N)N.NCCCC(=O)O [listing 1 of 2 here]
Activity (Hs-578T [8]): Dose-dependent effect

CN(C)C(=N)NC(=N)N.NCC1(CC(=O)O)CCCCC1 [METFORMIN GABAPENTIN SALT]
IC50 (MDA-MB-231 [4]): 16.1 mM
IC50 (Hs-578T [5]): 4 mM
inhibition at 5000 µM (Hs-578T [9]): 73.6%

CC(C)C[C@H](CN)CC(=O)O.CN(C)C(=N)NC(=N)N [METFORMIN PREGABALIN SALT]
IC50 (MDA-MB-231 [4]): 17.7 mM
IC50 (Hs-578T [5]): 7.2 mM
inhibition at 5000 µM (Hs-578T [9]): 64.6%

CCCc1ccccc1Nc1nc(N)nc(N(C)C)n1.Cl
Activity (MDA-MB-231 [10]): 1.6%
viability at 100 µM (MDA-MB-231 [11]): 78.4%
Activity (MDA-MB-231 [12]): 3.1%
Activity (MDA-MB-231 [13]): 17%
IC50 (MDA-MB-231 [4]): 0.28 mM
IC50 (Hs-578T [5]): 0.28 mM
inhibition in vivo at 25 mg/kg (MDA-MB-231 [14]): 6.2%
Ratio (MDA-MB-231 [15]): 5
Activity (Mus musculus [16]): Non-toxic
inhibition in vivo at 100 mg/kg (MDA-MB-231 [17]): 27.9%
inhibition in vivo at 50 mg/kg (MDA-MB-231 [18]): 17.4%
Ratio [19]: 100
Ratio [20]: 100
inhibition [21]: Active
Activity [22]: Active
Activity (Hs-578T [23]): inactive
Activity (Hs-578T [24]): Dose-dependent effect
Activity (Hs-578T [25]): Dose-dependent effect
Ratio (Hs-578T [26]): 100
inhibition at 200 µM (Hs-578T [27]): 36.6%
Ratio IC50 (Hs-578T [28]): 100

N=C(N)NC(=N)NCCc1ccccc1 [PHENFORMIN ACETIC ACID SALT]
IC50 (MDA-MB-231 [4]): 1.68 mM
IC50 (Hs-578T [5]): 0.9 mM

CN(C)C(=N)NC(=N)N.NCCCC(=O)O [listing 2 of 2 here]
IC50 (MDA-MB-231 [4]): 41.5 mM
IC50 (Hs-578T [5]): 9.1 mM
inhibition at 5000 µM (Hs-578T [9]): 43.6%

CN(C)C(=N)NC(=N)N
inhibition [29]: Active
Activity [30]: Active
Activity (Hs-578T [31]): inactive
Activity (Hs-578T [24]): Dose-dependent effect
Activity (Hs-578T [25]): Dose-dependent effect
inhibition (Hs-578T [32]): Active
inhibition (Hs-578T [33]): inactive
